PglD DTNB: PglD (C. jejuni) enzyme inhibition; purified PglD enzyme, DTNB colorimetric CoA detection; inhibition, % at 12.5 µM; 360,000 tested, 0.098% active; AID 602405; in the data active = inhibition above about 16%, passing the limit was not always enough
VIM-2 inhibitor: blocks Pseudomonas aeruginosa VIM-2 metallo-beta-lactamase; purified VIM-2, nitrocefin hydrolysis, epi-absorbance fluorescence; 290,000 tested, 0.89% active; inhibition, % at 5.6 µM;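 active = inhibition above the mean of all tested compounds plus 3 SD, cutoff set per screening run, cut at about 7.5% in these data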;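 also: red hydrolysis product quenches plate fluorescence so inhibitors raise well fluorescence; 0% = enzyme with DMSO and 100% = DMSO without enzyme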
IMP-1 inh-1: blocks Pseudomonas aeruginosa IMP-1 metallo-beta-lactamase. purified IMP-1, nitrocefin hydrolysis, epi-absorbance fluorescence. inhibition, % at 5.6 µM. 290,000 tested, 0.45% active. AID 1556;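 active = inhibition above the mean plus 3 SD of all compounds in the same screening run, cut at about 4.5% in these data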;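 also: 0% = IMP-1 with DMSO and 100% = DMSO wells lacking enzyme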
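Assay system: purified recombinant IMP-1 beta-lactamase. Input: IMP-1 0.2 nM before substrate addition. Buffer or medium: Zinc- and detergent-supplemented HEPES buffer, pH 7.1. Schedule: 25 °C, 15 min preincubation, 25 min reaction. Signal: Epi-absorbance fluorescence, 480 nm excitation, 530 nm emission. Evaluation: percent inhibition from optical density relative to buffer-blank wells.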
PvdQ acylase: blocks Pseudomonas aeruginosa PvdQ acylase activity; purified PvdQ acylase, fluorescence plate reader; inhibition, % at 10 µM; 340,000 tested, 0.063% active; AID 488965; in the data active = inhibition above about 30%, passing the limit was not always enough;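 also: 0% = vehicle neutral wells and 100% = reference inhibitor wells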
PDI inh: PDI (human) enzyme inhibition; P07237; inhibition, % at 10 µM; 350,000 tested, 0.052% active; PDI insulin aggregation turbidity, A650, 90 min;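 active = mean inhibition across replicates of 30% or more, whatever share of single replicates reach that level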
ERp5 block: ERp5 (human) disulfide isomerase inhibition; Q15084; ERp5 insulin aggregation, absorbance 650 nm, 90 min; inhibition, % at 9.99 µM; 350,000 tested, 0.05% active; AID 651711;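 active = mean replicate inhibition above about 25%, with every replicate also reaching it, limit read from the data, passing the limit was not always enough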
Target sequence (Q15084 whole entry, looked up): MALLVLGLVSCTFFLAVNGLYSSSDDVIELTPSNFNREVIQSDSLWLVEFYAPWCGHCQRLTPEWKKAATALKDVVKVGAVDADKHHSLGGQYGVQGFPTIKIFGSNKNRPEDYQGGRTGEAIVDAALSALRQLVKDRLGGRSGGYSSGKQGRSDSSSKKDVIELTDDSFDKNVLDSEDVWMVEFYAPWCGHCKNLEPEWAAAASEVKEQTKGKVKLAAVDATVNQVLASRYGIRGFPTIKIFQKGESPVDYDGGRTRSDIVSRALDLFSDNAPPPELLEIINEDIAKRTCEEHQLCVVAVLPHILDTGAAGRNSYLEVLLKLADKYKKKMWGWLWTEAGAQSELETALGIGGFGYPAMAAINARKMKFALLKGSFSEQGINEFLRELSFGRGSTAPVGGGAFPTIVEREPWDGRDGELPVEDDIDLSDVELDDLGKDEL
IMP-1 inh-2: selectivity counter-screen for VIM-2 inhibitors: IMP-1 metallo-beta-lactamase inhibitors; shares compounds with VIM-2 inhibitor; purified IMP-1, nitrocefin hydrolysis, epi-absorbance fluorescence; inhibition, % at 5.6 µM; 1,300 tested, under 10 active; AID 1856; call rule not given here;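 also: 0% = enzyme with vehicle and 100% = vehicle without enzyme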
VIM-2 FRET ctr: counter-screen for VIM-2 inhibitors: epi-absorbance artifacts via FRET; shares compounds with VIM-2 inhibitor; purified VIM-2, CCF2 FRET substrate hydrolysis; inhibition, % at 5.6 µM; 1,300 tested, 23% active;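 active = inhibition above the mean of all tested compounds plus 3 SD, cut at about 19% in these data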;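 also: 0% = VIM-2 plus DMSO and 100% = no enzyme wells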
TEM-1 counter: TEM-1 inhibition, counter-screen for VIM-2 inhibitors | shares compounds with VIM-2 inhibitor | Purified TEM-1, nitrocefin hydrolysis, epi-absorbance fluorescence | inhibition, % at 5.6 µM | 1,300 tested, 3% active;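 active = inhibition above that campaign's mean inhibition plus 3 SD, cut at about 0.46% in these data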;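 also: 0% = TEM-1 with DMSO and 100% = TEM-1 with 100 µM potassium clavulanate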
Target sequence (P62593 whole entry, looked up): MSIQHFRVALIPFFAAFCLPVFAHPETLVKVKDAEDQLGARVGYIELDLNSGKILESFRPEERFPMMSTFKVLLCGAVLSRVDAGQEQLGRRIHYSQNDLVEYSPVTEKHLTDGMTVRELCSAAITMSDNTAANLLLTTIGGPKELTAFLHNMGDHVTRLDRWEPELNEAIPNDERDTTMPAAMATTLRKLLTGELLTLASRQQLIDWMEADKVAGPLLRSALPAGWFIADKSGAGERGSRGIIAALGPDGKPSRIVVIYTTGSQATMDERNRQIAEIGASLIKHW
VIM-2 confirm 2: confirmation of P. aeruginosa VIM-2 metallo-beta-lactamase inhibitors; purified VIM-2, nitrocefin hydrolysis, epi-absorbance; 1,300 tested, 96% active; shares compounds with VIM-2 inhibitor; AID 2187; inhibition, % at 5.6 µM;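 active = inhibition of the VIM-2 beta-lactamase enzyme above about 11% from the earlier first-round screen, limit read from the data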;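 also: 0% = VIM-2 with DMSO and 100% = buffer wells without enzyme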
* = called active by the depositor; x = no result given. Rows were chosen to be rich in hits. Some 1% of all compounds tested hit in one or more screens of this group.

SMILES	PglD DTNB	VIM-2 inhibitor	IMP-1 inh-1	PvdQ acylase	PDI inh	ERp5 block	IMP-1 inh-2	VIM-2 FRET ctr	TEM-1 counter	VIM-2 confirm 2
COc1cccc(-n2c(CNC(=O)OC(C)(C)C)n[nH]c2=S)c1	-3	19*	-5	6	-9	x	-5	44*	-7	27*
COc1cccc(C(C)(O)c2nc(-c3ccc4ccccc4c3)cs2)c1 (stereo unspecified)	4	x	x	x	1	-6	x	x	x	x
CS(=O)(=O)N1[C@@H]2CNC[C@H]1C2c1ccc(-c2ccccc2)cc1 (stereo partly specified)	x	x	x	x	x	6	x	x	x	x
CCc1cc(=O)oc2c3c(cc(OCC(=O)Nc4cccnc4)c12)OC(C)(C)CC3	1	67*	-4	-15	x	4	-2	-7	-7	78*
Cc1noc(C)c1NC(=O)N[C@H]1CC[C@@H](CC(=O)N2CCN(C)CC2)O[C@H]1CO	-1	x	x	x	x	-1	x	x	x	x
Cc1nc(N2CCOCC2)c2oc3ccccc3c2n1	9	19*	-1	-1	-4	x	-3	-4	-4	34*
c1ccc(CNc2nc(-c3ccccn3)nc3ccccc23)cc1	-2	19*	0	-3	-1	-3	-3	-56	-4	26*
Cc1c(N2C(=O)/C(=C\c3cccc4ccccc34)SC2=S)c(=O)n(-c2ccccc2)n1C	-3	62*	-3	0	-9	x	0	33*	-3	30*
COc1ccc(NC(=O)N(C)C[C@H]2Oc3ccc(NC(=O)Nc4ccc(F)cc4)cc3CC(=O)N([C@H](C)CO)C[C@@H]2C)cc1	-7	x	x	x	x	15	x	x	x	x
N#CC1(c2ccc(NC(=O)c3ccccc3)cc2)CCCC1	2	-2	-2	-11	-4	x	x	x	x	x
O=C(C[C@H]1C[C@H]2c3cc(NC(=O)Nc4ccc(C(F)(F)F)cc4)ccc3O[C@H]2[C@H](CO)O1)NCc1cccnc1	-3	x	x	x	x	-1	x	x	x	x
COc1ccc(Cl)cc1-c1n[nH]c(=S)n1C	-1	-2	-2	-14	-5	x	x	x	x	x
CNC[C@@H]1OCCCC[C@@H](C)Oc2ccc(NC(=O)NC(C)C)cc2C(=O)N([C@@H](C)CO)C[C@H]1C	-1	x	x	x	x	3	x	x	x	x
C[C@H](CO)N1C[C@H](C)[C@@H](CN(C)C(=O)Nc2ccc(C(F)(F)F)cc2)OCCCC[C@H](C)Oc2ccc(NS(=O)(=O)c3ccccc3)cc2C1=O	3	x	x	x	x	-3	x	x	x	x
CCc1nnc2c(N(C)C)nc3ccccc3n12	x	16*	0	-9	-7	-6	-3	-2	-6	31*
CCCc1cc(=O)oc2c3c(cc(OCC(=O)NCCCn4ccnc4)c12)OC(C)(C)CC3	3	17*	0	-6	x	6	-3	-16	-4	28*
C[C@H](CO)N1C[C@H](C)[C@@H](CN(C)S(=O)(=O)c2ccccc2)Oc2ccc(NC(=O)CCN3CCOCC3)cc2CC1=O	3	x	x	x	x	10	x	x	x	x
CC(c1n[nH]c(=S)n1-c1ccc(Cl)cc1)N(C)C (stereo unspecified)	-1	3	-3	0	-3	-1	x	x	x	x
COc1cnc(-c2ccccn2)nc1Oc1ccc(Cl)c2ccccc12	-3	39*	-4	7	-1	x	-4	-30	-6	76*
C[C@@H]1CN([C@@H](C)CO)C(=O)c2cc(-c3cccc(C#N)c3)cnc2O[C@@H]1CN(C)C(=O)C1CC1	0	x	x	x	x	9	x	x	x	x
O=C(O)c1sccc1OCc1ccccc1	x	0	-5	-9	-7	0	x	x	x	x
CSc1nc(C)c2c(n1)N(c1ccc(O)cc1)CC2	-3	16*	-3	0	8	1	-2	8	-6	27*
CCOC(=O)c1cnc2ccc(OCC)cc2c1NCCCN1CCOCC1	9	32*	-4	-11	-3	-1	-3	-3	-6	45*
NS(=O)(=O)c1ccc(CCNC(=O)CCCNC(=O)c2ccc(Cl)cc2)cc1	0	-1	-4	0	8	2	x	x	x	x
COc1ccc(S(=O)(=O)N(C)C[C@H]2Oc3c(NC(=O)Nc4cccc5ccccc45)cccc3C(=O)N([C@@H](C)CO)C[C@@H]2C)cc1	6	x	x	x	x	1	x	x	x	x
SMILES	PglD DTNB	VIM-2 inhibitor	IMP-1 inh-1	PvdQ acylase	PDI inh	ERp5 block	IMP-1 inh-2	VIM-2 FRET ctr	TEM-1 counter	VIM-2 confirm 2
COc1ccc(N/N=C(\C=N\O)C(=O)c2ccc(OC)cc2)cc1	x	-5	0	-19	-3	x	x	x	x	x
Cc1cc(=S)c2ccccc2[nH]1	x	60*	-2	-1	-1	-8	-3	2	-6	57*
CCN(CC)c1ccc(-c2nn3c(-c4ccccc4OC)nnc3s2)cc1	3	13*	-4	3	8	x	-4	-9	-8	1
COc1ccccc1C(=O)Nc1nnc(SCC(=O)NC2CCCC2)s1	5	12*	-4	1	10	x	-3	31*	-6	24*
C[C@H](CO)N1C[C@H](C)[C@@H](CN(C)Cc2ccc(-c3ccccc3)cc2)Oc2ccc(NC(=O)NC3CCCCC3)cc2C1=O	4	x	x	x	x	7	x	x	x	x
O=C(COc1ccc2c3c(c(=O)oc2c1)CCC3)NCc1ccncc1	4	29*	-2	4	-3	-3	-3	-3	-4	39*
COc1cccc(NC(=O)Nc2ccc3c(c2)C(=O)N(C)[C@H]2CC[C@H](CC(=O)O)O[C@H]2CO3)c1	6	x	x	x	x	x	x	x	x	x
Cc1ccc(C(=O)COC(=O)CCC(=O)Nc2ccccc2Cl)cc1[N+](=O)[O-]	4	2	-1	-5	8	x	x	x	x	x
CN1CCN(C(=O)CSc2nc(-c3cccs3)ccc2C#N)CC1	-5	28*	-2	8	6	x	-3	4	-7	50*
CCOC(=O)c1cnc2c(Cl)cccc2c1NCCCN1CCOCC1	0	20*	-3	-11	10	-2	-3	-1	-5	28*
CCOC(=O)Cc1nnc(NC(=O)CSc2nnc3c4ccccc4n(C)c3n2)s1	-4	17*	-3	6	15	x	-2	-1	-11	38*
Cc1cc(OCC(=O)Nc2cccnc2)c2c(C)c(C)c(=O)oc2c1	2	61*	0	-6	-11	-6	-2	-4	-5	68*
COc1cc(-c2nn3c(-c4ccccn4)nnc3s2)cc(OC)c1OC	x	3	-2	x	x	x	x	x	x	x
COC(=O)NCc1ccc(CNC(=O)OC)cc1	-5	-1	-2	2	1	x	x	x	x	x
CCCNC(=O)N1C[C@H]2[C@@H](c3ccccc31)[C@H](CO)N2Cc1ccc(F)cc1	2	x	x	x	x	x	x	x	x	x

Source: PubChem BioAssay (several laboratories)
